# Publication PMC10449972 (Clinical Pharmacokinetics, 2023)
# Assays:
# hepatic HSD-1 [1] = conditions: lowest daily dose of 1 mg ABT-384, last day of dosing; cited from earlier work
# HSD-1 [2] = target: T1, HSD-1 (Homo sapiens, UniProt P28845); assay: TMDD model component: binding of SPI-62 to its pharmacological target HSD-1; type: in vivo, human (healthy adults)
# Summary of the method: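 Target-binding component of the simultaneous population PK/PD fit. Drug in the central compartment binds HSD-1 with a second-order association constant (Kon) to form a complex. The complex dissociates with a first-order constant (Koff). Rtotal is the total HSD-1 amount. Data were pooled plasma concentrations from single- and multiple-dose trials plus urinary HSD-1 activity from multiple-dose cohorts. Kd was derived as Koff/Kon, and IIV was exponential.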
# hepatic HSD-1 [3] = target: T2, hepatic HSD-1 (Homo sapiens, UniProt P28845); assay: Hepatic HSD-1 activity, urinary ratio; type: in vivo, human (healthy adults); conditions: regimens as low as 0.2 mg once daily, lowest dose tested
# Summary of the method: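 Healthy adults in low-dose multiple-dose cohorts were given oral test compound: 3 mg loading then 0.2 mg once daily (days 2–14); 0.4 mg once daily (days 1–14); or 0.7 or 2 mg single dose, 6-day washout, then once daily (days 7–20). First-morning urine was collected predose and on scheduled days, and steroids were measured by LC-MS/MS. Activity ratio was fitted against time-matched model-predicted plasma concentration using a sigmoid inhibitory Imax model.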
# [4] = single dose of 0.7 mg SPI-62, plasma; cited from earlier work
# HSD-1 [5] = target: T1, HSD-1; conditions: earlier TMDD model; cited from earlier work
# hepatic HSD-1 [6] = target: T2, hepatic HSD-1; conditions: cited from earlier work
# human HSD-1 = conditions: measured in vitro; cited from earlier work
# HSD-2 = conditions: cited from earlier work
# T2 sequence (P28845 whole entry): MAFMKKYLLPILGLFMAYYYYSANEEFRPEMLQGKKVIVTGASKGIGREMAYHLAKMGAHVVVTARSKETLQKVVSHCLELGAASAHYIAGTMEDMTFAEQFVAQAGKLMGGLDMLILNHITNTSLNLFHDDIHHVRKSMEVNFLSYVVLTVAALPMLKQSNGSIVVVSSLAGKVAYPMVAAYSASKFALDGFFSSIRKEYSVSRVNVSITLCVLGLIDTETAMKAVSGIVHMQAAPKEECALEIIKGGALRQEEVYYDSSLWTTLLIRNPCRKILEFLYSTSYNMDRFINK
# T1 sequence (P28845 whole entry): as above
SMILES,Hepatic HSD-1 inhibition (hepatic HSD-1 [1]),Kd (HSD-1 [2]) [nM],"Kd, ratio of Koff and Kon (HSD-1 [2]; calculated from TMDD model estimates) [nM]",Target capacity (Rtot) expressed as amount of SPI-62 (HSD-1 [2]; corresponds to 5460 nmol),"Kon, second-order association rate constant (HSD-1 [2]; estimated, final PK/PD model) [nM⁻¹ h⁻¹]",Inhibition of hepatic HSD-1 (hepatic HSD-1 [3]),Average Cmax [4] [ng/mL],"Rmax, capacity of the target, estimated using PK data alone (HSD-1 [5]) [nmol]","Hepatic HSD-1 inhibition on day 6 (hepatic HSD-1 [6]; after single low dose, 6-day wash out, day 6) [%]","HSD-1 inhibition after repeated doses (hepatic HSD-1 [6]; all low dose groups (0.2 mg with 3 mg loading dose, 0.4, 0.7, 2 mg QD))","Return of urinary HSD-1 ratio to baseline (hepatic HSD-1 [6]; approximately 16 days after the last dose, lowest dose 0.2 mg)",HSD-1 inhibition (urinary HSD-1 ratio) after the first dose (hepatic HSD-1 [6]; first dose of 0.7 mg),Hepatic HSD-1 inhibition (hepatic HSD-1 [6]; following a single dose of 0.7 mg),Ki (human HSD-1) [nM],Activity on HSD-2 (HSD-2)
CC(C)(C(=O)NC1C2CC3CC1CC(C(N)=O)(C3)C2)N1CCN(c2ccc(C(F)(F)F)cn2)CC1 (stereo not drawn) [ABT-384],full hepatic HSD-1 inhibition,,,,,,,,,,,,,,
Cn1c(-c2ccc(C(N)=O)cc2F)nnc1C(C)(C)Oc1c(F)cc(Cl)cc1F [SPI-62],,0.0272,0.0272,approximately 2.2 mg,8.43,almost complete inhibition,0.02,6070,> 30,full HSD-1 inhibition,incomplete return,substantial HSD-1 inhibition,more than 40%,5.3,minimal activity
